Assay results: ChEMBL document CHEMBL1123422, “1-Ethyl-7-[3-[(ethylamino)methyl]-1-pyrrolidinyl]-6,8-difluoro-1,4- dihydro-4-oxo-3-quinoline-carboxylic acid. New quinolone antibacterial with potent gram-positive activity” (1986)
Converted amounts (≈) assume the structure as drawn.

Tests used:
Escherichia coli [1] = assay: Compound was tested for inhibition of the gram-negative organism Escherichia coli H560; format: functional
In short: (§1)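 MICs read in standard microdilution (microtitration) format against a panel of 10 bacterial organisms; values in µg/mL.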

Escherichia coli [2] = assay: Compound was tested for inhibition of the gram-negative organism Escherichia coli vogel; format: functional; in short: as §1
Enterobacter cloacae = assay: Compound was tested for inhibition of the gram-negative organism […] HA 2646; format: functional
[3] = biological target: DNA gyrase (Escherichia coli) (UniProt P0AES6+P0AES4); assay: Inhibition of DNA gyrase of Escherichia coli H560 cells
In short: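 DNA gyrase purified from Escherichia coli H560 cells. Cleavage assay: drug-gyrase-DNA complex denatured, converting closed circular DNA to linear DNA. Linear DNA resolved by gel electrophoresis and stained with ethidium bromide. Value is the minimum drug concentration (µg/mL) giving linear DNA at an intensity relative to oxolinic acid at 10 µg/mL. Aqueous drug stocks made up in 0.1 N NaOH or KOH.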

Klebsiella pneumoniae = assay: Compound was tested for inhibition of the gram-negative organism Klebsiella pneumoniae MGH-2; format: functional; in short: as §1
Mus musculus [4] = assay: Compound was evaluated for protective dose against the Escherichia coli vogel lethal infection following peroral administration in mouse; format: functional; conditions: po, read-out: PD50
In short: (§2)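 Acute lethal systemic infection in female Charles River CD-1 mice (18–22 g), challenged intraperitoneally with an estimated 100 median lethal dose in 5% hog gastric mucin. Single doses in a twofold rising series were given with the challenge, sc as aqueous solution or po by gavage in 5% gum acacia. PD50 (mg/kg) was estimated by log probit from survival of eight mice per dose.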

Mus musculus [5] = assay: Compound was evaluated for protective dose against the Escherichia coli vogel lethal infection following sc administration in mouse; format: functional; conditions: read-out: PD50; in short: as §2
Mus musculus [6] = assay: Compound was evaluated for protective dose against the Streptococcus pneumoniae SV-1 lethal infection following po administration; format: functional; conditions: read-out: PD50
In short: (§3)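 Female Charles River CD-1 mice (18–22 g) were challenged intraperitoneally with an estimated 100 median lethal dose in tryptic soy broth. Single doses, in a twofold rising series, were given at the same time as challenge: subcutaneously as aqueous solution, or orally by gavage in 5% gum acacia. Survival in groups of eight mice per dose gave PD50 (mg/kg) by log probit.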

Pseudomonas aeruginosa = assay: Compound was tested for inhibition of the gram-negative organism Pseudomonas aeruginosa UI-18; format: functional; in short: as §1
Providencia rettgeri = assay: Compound was tested for inhibition of the gram-negative organism Providencia rettgeri H1771; format: functional; in short: as §1
Enterococcus faecalis = assay: Compound was tested for inhibition of the […] organism Streptococcus faecalis MGH-2; format: functional; in short: as §1
Streptococcus pyogenes = assay: Compound was tested for inhibition of the […] organism Streptococcus pyogenes C203.; format: functional; in short: as §1
Streptococcus pneumoniae = assay: Compound was tested for inhibition of the […] organism Streptococcus pneumoniae SV-1; format: functional; in short: as §1
Staphylococcus aureus [7] = assay: Compound was tested for inhibition of the […] organism […] H228.; format: functional; in short: as §1
Staphylococcus aureus [8] = assay: Compound was tested for inhibition of the […] organism […] UC-76.; format: functional; in short: as §1
Mus musculus [9] = assay: Compound was evaluated for protective dose against Streptococcus pneumoniae SV-1 lethal infection following sc administration; format: functional; conditions: read-out: PD50; in short: as §3
Mus musculus [10] = assay: Compound was evaluated for protective dose against the […] UC-76 lethal infection following po administration in mouse; format: functional; conditions: read-out: PD50; in short: as §2
Mus musculus [11] = assay: Compound was evaluated for protective dose against the […] UC-76 lethal infection following sc administration in mouse; format: functional; conditions: read-out: PD50; in short: as §2

SMILES | MIC (Escherichia coli [1]) [µg/mL] | MIC (Escherichia coli [2]) [µg/mL] | MIC (Enterobacter cloacae) [µg/mL] | Min concentration [3] [µg/mL] | MIC (Klebsiella pneumoniae) [µg/mL] | ED50 (Mus musculus [4]) [mg/kg] | ED50 (Mus musculus [5]) [mg/kg] | ED50 (Mus musculus [6]) [mg/kg] | MIC (Pseudomonas aeruginosa) [µg/mL] | MIC (Providencia rettgeri) [µg/mL] | MIC (Enterococcus faecalis) [µg/mL] | MIC (Streptococcus pyogenes) [µg/mL] | MIC (Streptococcus pneumoniae) [µg/mL] | MIC (Staphylococcus aureus [7]) [µg/mL] | MIC (Staphylococcus aureus [8]) [µg/mL] | ED50 (Mus musculus [9]) [mg/kg] | ED50 (Mus musculus [10]) [mg/kg] | ED50 (Mus musculus [11]) [mg/kg]
CCn1cc(C(=O)O)c(=O)c2cc(F)c(N3CCC(CN)C3)c(F)c21 (stereo unspecified) | 0.1 (≈ 0.285 µM) | 0.1 (≈ 0.285 µM) | 0.2 (≈ 0.569 µM) | 0.5 | 0.4 (≈ 1.14 µM) | 90 | 1.2 | 100 | 0.8 (≈ 2.28 µM) | 0.4 (≈ 1.14 µM) | 0.1 (≈ 0.285 µM) | 0.1 (≈ 0.285 µM) | 0.2 (≈ 0.569 µM) | 0.1 (≈ 0.285 µM) | 0.1 (≈ 0.285 µM) | 5 | – | –
CCn1cc(C(=O)O)c(=O)c2cc3c(cc21)OCO3 [OXOLINIC ACID] | 0.2 (≈ 0.766 µM) | 0.2 (≈ 0.766 µM) | 0.4 (≈ 1.53 µM) | 10 | 0.2 (≈ 0.766 µM) | 17 | 9 | – | 6.3 (≈ 24.1 µM) | 0.1 (≈ 0.383 µM) | 12.5 (≈ 47.9 µM) | > 100 | – | 1.6 (≈ 6.12 µM) | 0.8 (≈ 3.06 µM) | – | > 100 | 63
O=C(O)c1cn(C2CC2)c2cc(N3CCNCC3)c(F)cc2c1=O [CIPROFLOXACIN] | 0.025 (≈ 0.0754 µM) | – | – | 0.5 | 0.1 (≈ 0.302 µM) | 1.2 | 0.25 | > 100 | 0.4 (≈ 1.21 µM) | 0.1 (≈ 0.302 µM) | 0.8 (≈ 2.41 µM) | 0.8 (≈ 2.41 µM) | – | 3.1 (≈ 9.36 µM) | 0.2 (≈ 0.604 µM) | 18 | 9.5 | 3
CCn1cc(C(=O)O)c(=O)c2ccc(C)nc21 [NALIDIXIC ACID] | 6.3 (≈ 27.1 µM) | 3.1 (≈ 13.3 µM) | 6.3 (≈ 27.1 µM) | 50 | 6.3 (≈ 27.1 µM) | 45 | 26 | > 100 | > 100 | 6.3 (≈ 27.1 µM) | > 100 | > 100 | – | 100 (≈ 431 µM) | 25 (≈ 108 µM) | > 100 | > 100 | > 100
CCn1cc(C(=O)O)c(=O)c2cc(F)c(N3CCC(CN)C3)cc21 (stereo unspecified) | 0.4 (≈ 1.2 µM) | 0.8 (≈ 2.4 µM) | 1.6 (≈ 4.8 µM) | 3 | 3.1 (≈ 9.3 µM) | > 100 | 25 | – | 1.6 (≈ 4.8 µM) | 6.3 (≈ 18.9 µM) | 0.8 (≈ 2.4 µM) | 0.2 (≈ 0.6 µM) | 0.2 (≈ 0.6 µM) | 1.6 (≈ 4.8 µM) | 0.05 (≈ 0.15 µM) | – | > 50 | 6
CCn1cc(C(=O)O)c(=O)c2cc(F)c(N3CCC(CNC)C3)cc21 (stereo unspecified) | 0.2 (≈ 0.576 µM) | 0.2 (≈ 0.576 µM) | 1.6 (≈ 4.61 µM) | – | 1.6 (≈ 4.61 µM) | > 100 | 18 | > 100 | 1.6 (≈ 4.61 µM) | 6.3 (≈ 18.1 µM) | 1.6 (≈ 4.61 µM) | 0.1 (≈ 0.288 µM) | 0.2 (≈ 0.576 µM) | 0.8 (≈ 2.3 µM) | 0.013 (≈ 0.0374 µM) | > 25 | > 50 | 8
CCn1cc(C(=O)O)c(=O)c2cc(F)c(N3CCN(C)CC3)cc21 [PEFLOXACIN] | 0.1 (≈ 0.3 µM) | 0.025 (≈ 0.075 µM) | – | – | 0.05 (≈ 0.15 µM) | 2.8 | 1.6 | 200 | 0.4 (≈ 1.2 µM) | 0.05 (≈ 0.15 µM) | 0.8 (≈ 2.4 µM) | 0.8 (≈ 2.4 µM) | – | 0.2 (≈ 0.6 µM) | 0.1 (≈ 0.3 µM) | 96 | 9.5 | 3.7
